{
  "source": "ChEMBL document CHEMBL3612001",
  "about": "“Design and discovery of 2-(4-(1H-tetrazol-5-yl)-1H-pyrazol-1-yl)-4-(4-phenyl)thiazole derivatives as cardiotonic agents via inhibition of PDE3” (Bioorg Med Chem, 2015)",
  "key": {"[1]": {"system": "Mus musculus", "test": "Toxicity in Swiss albino mouse assessed as changes in body weight at 100 mg/kg, po dosed once orally for 28 days (reference value: 31.2 +/- 1.6g)", "assay_type": "organism-based", "settings": "in vivo, 672 h"}, "[2]": {"system": "Mus musculus", "test": "Toxicity in Swiss albino mouse assessed as changes in total protein level at 100 mg/kg, po dosed once orally for 28 days (reference value: 3.45 +/- 0.45 […])", "assay_type": "organism-based", "settings": "in vivo, 672 h"}, "[3]": {"system": "Mus musculus", "test": "Toxicity in Swiss albino mouse assessed as changes in albumin level at 10 mg/kg, po dosed once orally for 28 days (reference value: 2.78 +/- 1.82 g/dL)", "assay_type": "organism-based", "settings": "in vivo, 672 h"}, "[4]": {"system": "Mus musculus", "test": "Toxicity in Swiss albino mouse assessed as changes in creatinine level at 1 mg/kg, po dosed once orally for 28 days (reference value: 0.04 +/- 0.37 mg/dL)", "assay_type": "organism-based", "settings": "in vivo, 672 h"}, "[5]": {"system": "Mus musculus", "test": "Toxicity in Swiss albino mouse assessed as changes in haemoglobin level at 10 mg/kg, po dosed once orally for 28 days (reference value: 13.87 +/- 0.46 g/dL)", "assay_type": "organism-based", "settings": "in vivo, 672 h"}, "[6]": {"system": "Mus musculus", "test": "Toxicity in Swiss albino mouse assessed as changes in albumin level at 1 mg/kg, po dosed once orally for 28 days (reference value: 2.78 +/- 1.82 g/dL)", "assay_type": "organism-based", "settings": "in vivo, 672 h"}, "[7]": {"system": "Mus musculus", "test": "Toxicity in Swiss albino mouse assessed as changes in cholesterol level at 10 mg/kg, po dosed once orally for 28 days (reference value: 138.43 +/- 1.52 mg/dL)", "assay_type": "organism-based", "settings": "in vivo, 672 h"}, "[8]": {"system": "Mus musculus", "test": "Toxicity in Swiss albino mouse assessed as changes in albumin level at 100 mg/kg, po dosed once orally for 28 days (reference value: 2.78 +/- 1.82 g/dL)", "assay_type": "organism-based", "settings": "in vivo, 672 h"}, "[9]": {"system": "Mus musculus", "test": "Toxicity in Swiss albino mouse assessed as changes in albumin level at 0.1 mg/kg, po dosed once orally for 28 days (reference value: 2.78 +/- 1.82 g/dL)", "assay_type": "organism-based", "settings": "in vivo, 672 h"}, "[10]": {"system": "Mus musculus", "test": "Toxicity in Swiss albino mouse assessed as changes in creatinine level at 100 mg/kg, po dosed once orally for 28 days (reference value: 0.04 +/- 0.37 mg/dL)", "assay_type": "organism-based", "settings": "in vivo, 672 h"}, "[11]": {"system": "Mus musculus", "test": "Toxicity in Swiss albino mouse assessed as changes in ALP level at 1 mg/kg, po dosed once orally for 28 days (reference value: 132.4 +/- 6.26 U/L)", "assay_type": "organism-based", "settings": "in vivo, 672 h"}, "[12]": {"system": "Mus musculus", "test": "Toxicity in Swiss albino mouse assessed as changes in ALP level at 0.1 mg/kg, po dosed once orally for 28 days (reference value: 132.4 +/- 6.26 U/L)", "assay_type": "organism-based", "settings": "in vivo, 672 h"}, "[13]": {"system": "Mus musculus", "test": "Toxicity in Swiss albino mouse assessed as changes in haemoglobin level at 100 mg/kg, po dosed once orally for 28 days (reference value: 13.87 +/- 0.46 g/dL)", "assay_type": "organism-based", "settings": "in vivo, 672 h"}, "[14]": {"system": "Mus musculus", "test": "Toxicity in Swiss albino mouse assessed as changes in SGOT level at 1 mg/kg, po dosed once orally for 28 days (reference value: 112.7 +/- 10.6 U/L)", "assay_type": "organism-based", "settings": "in vivo, 672 h"}, "[15]": {"system": "Cardiac atrium", "test": "Toxic cardiotonic activity in reserpine-pretreated and spontaneously beating rat atria assessed as chronotropic activity by measuring contractile frequency rate at 10 uM (reference value: 100%)", "assay_type": "toxicity", "in_short": "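Male Wistar rats (250–350 g) given reserpine 5 mg/kg ip 24 h before euthanasia under thiopental 80 mg/kg ip. Whole atria mounted in Krebs–Henseleit (95% O2/5% CO2, 35–37 °C, pH 7.35–7.45) at ~0.5 g resting tension, equilibrated 40–50 min. Used only if unresponsive to tyramine 1.5 μM. Compound added cumulatively (1–100 μM). Isometric force and rate recorded, six atria per compound.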"}, "[16]": {"system": "Mus musculus", "test": "Toxicity in Swiss albino mouse assessed as changes in triglycerides level at 10 mg/kg, po dosed once orally for 28 days (reference value: 263.69 +/- 3.38 mg/dL)", "assay_type": "organism-based", "settings": "in vivo, 672 h"}, "[17]": {"system": "Mus musculus", "test": "Toxicity in Swiss albino mouse assessed as changes in ALP level at 10 mg/kg, po dosed once orally for 28 days (reference value: 132.4 +/- 6.26 U/L)", "assay_type": "organism-based", "settings": "in vivo, 672 h"}, "[18]": {"system": "Mus musculus", "test": "Toxicity in Swiss albino mouse assessed as changes in haemoglobin level at 1 mg/kg, po dosed once orally for 28 days (reference value: 13.87 +/- 0.46 g/dL)", "assay_type": "organism-based", "settings": "in vivo, 672 h"}, "[19]": {"system": "Mus musculus", "test": "Toxicity in Swiss albino mouse assessed as changes in SGPT level at 0.1 mg/kg, po dosed once orally for 28 days (reference value: 41.46 +/- 17.25 U/L)", "assay_type": "organism-based", "settings": "in vivo, 672 h"}, "[20]": {"system": "Mus musculus", "test": "Toxicity in Swiss albino mouse assessed as changes in SGOT level at 10 mg/kg, po dosed once orally for 28 days (reference value: 112.7 +/- 10.6 U/L)", "assay_type": "organism-based", "settings": "in vivo, 672 h"}, "[21]": {"system": "Mus musculus", "test": "Toxicity in Swiss albino mouse assessed as changes in absolute and relative organ weight at 100 mg/kg, po dosed once orally for 28 days", "assay_type": "organism-based", "settings": "in vivo, 672 h", "in_short": "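Sub-acute oral study in Swiss albino mice, 20–25 g, 3 male + 3 female per group, 7-day acclimatisation, 22 ± 5 °C, 12 h light/dark cycle, standard feed and water ad libitum. Compound dissolved in DMSO, suspended in 0.7% CMC, given orally once daily for 28 days at 0.1, 1, 10 or 100 mg/kg, against vehicle controls. Animals observed throughout; gross pathology with absolute and relative organ weights at end; n = 6.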"}, "[22]": {"system": "Mus musculus", "test": "Toxicity in Swiss albino mouse assessed as changes in body weight at 1 mg/kg, po dosed once orally for 28 days (reference value: 31.2 +/- 1.6g)", "assay_type": "organism-based", "settings": "in vivo, 672 h"}, "[23]": {"system": "Mus musculus", "test": "Toxicity in Swiss albino mouse assessed as changes in body weight at 10 mg/kg, po dosed once orally for 28 days (reference value: 31.2 +/- 1.6g)", "assay_type": "organism-based", "settings": "in vivo, 672 h"}, "[24]": {"system": "Mus musculus", "test": "Toxicity in Swiss albino mouse up to 1000 mg/kg, po dosed as single acute dose", "assay_type": "organism-based", "settings": "in vivo"}, "[25]": {"system": "Mus musculus", "test": "Toxicity in Swiss albino mouse assessed as changes in cholesterol level at 0.1 mg/kg, po dosed once orally for 28 days (reference value: 138.43 +/- 1.52 mg/dL)", "assay_type": "organism-based", "settings": "in vivo, 672 h"}, "[26]": {"molecular_target": "cGMP-inhibited 3',5'-cyclic phosphodiesterase 3B (Homo sapiens, UniProt Q13370)", "sequence (Q13370 whole entry)": "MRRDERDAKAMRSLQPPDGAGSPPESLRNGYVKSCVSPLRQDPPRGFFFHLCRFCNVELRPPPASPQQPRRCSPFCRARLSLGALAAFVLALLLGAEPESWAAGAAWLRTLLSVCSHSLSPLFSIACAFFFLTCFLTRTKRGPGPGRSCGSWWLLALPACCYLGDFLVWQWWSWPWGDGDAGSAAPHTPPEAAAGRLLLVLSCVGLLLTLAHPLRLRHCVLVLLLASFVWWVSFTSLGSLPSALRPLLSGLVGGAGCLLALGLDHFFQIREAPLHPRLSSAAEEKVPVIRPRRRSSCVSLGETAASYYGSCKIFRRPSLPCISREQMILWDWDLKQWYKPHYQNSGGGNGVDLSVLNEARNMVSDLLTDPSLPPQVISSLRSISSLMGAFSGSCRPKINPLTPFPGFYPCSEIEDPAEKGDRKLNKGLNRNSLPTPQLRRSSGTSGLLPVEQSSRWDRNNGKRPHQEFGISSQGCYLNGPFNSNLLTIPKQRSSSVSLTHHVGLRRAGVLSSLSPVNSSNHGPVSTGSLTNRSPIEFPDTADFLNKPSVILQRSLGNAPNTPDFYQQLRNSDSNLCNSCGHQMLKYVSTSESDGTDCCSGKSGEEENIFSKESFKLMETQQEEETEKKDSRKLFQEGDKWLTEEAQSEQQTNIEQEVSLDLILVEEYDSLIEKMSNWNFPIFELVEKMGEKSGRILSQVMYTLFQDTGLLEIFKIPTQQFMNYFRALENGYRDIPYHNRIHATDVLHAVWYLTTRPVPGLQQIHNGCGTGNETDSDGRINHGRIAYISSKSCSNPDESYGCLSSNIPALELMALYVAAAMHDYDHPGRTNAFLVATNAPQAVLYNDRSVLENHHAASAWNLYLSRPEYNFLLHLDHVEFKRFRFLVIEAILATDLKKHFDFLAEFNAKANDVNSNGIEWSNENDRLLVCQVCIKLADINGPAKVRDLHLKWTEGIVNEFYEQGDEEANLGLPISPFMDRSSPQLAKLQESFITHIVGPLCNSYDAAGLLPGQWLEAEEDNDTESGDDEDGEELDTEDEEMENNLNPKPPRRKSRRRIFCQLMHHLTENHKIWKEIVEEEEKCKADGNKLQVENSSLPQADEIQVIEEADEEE", "test": "Inhibition of human PDE3B using FAM-cAMP by fluorescence polarization assay", "in_short": "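IMAP fluorescence polarization assay. 1 ng PDE3A or PDE3B with 100 nM FAM-cAMP in reaction buffer, 60 min at room temperature, then binding reagent (1:600) for 60 min. Read at ex 485/em 528 nm, duplicates. Activity scaled between no-enzyme FP (0%) and highest FP (100%). IC50 from sigmoidal fit over 0.01–100 µM.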"}},
  "data": [
    {"smiles": "Fc1ccc(-c2csc(-n3cc(-c4nnn[nH]4)cn3)n2)cc1", "values": [
      {"measurement": "Activity", "setting": "[1]", "result": 33, "unit": "g"},
      {"measurement": "Activity", "setting": "[2]", "result": 4.54, "unit": "g/dL"},
      {"measurement": "Activity", "setting": "[3]", "result": 2.57, "unit": "g/dL"},
      {"measurement": "Activity", "setting": "[4]", "result": 0.04, "unit": "mg/dL"},
      {"measurement": "Activity", "setting": "[5]", "result": 15.72, "unit": "g/dL"},
      {"measurement": "Activity", "setting": "[6]", "result": 2.61, "unit": "g/dL"},
      {"measurement": "Activity", "setting": "[7]", "result": 135.4, "unit": "mg/dL"},
      {"measurement": "Activity", "setting": "[8]", "result": 2.59, "unit": "g/dL"},
      {"measurement": "Activity", "setting": "[9]", "result": 2.89, "unit": "g/dL"},
      {"measurement": "Activity", "setting": "[10]", "result": 0.05, "unit": "mg/dL"},
      {"measurement": "Activity", "setting": "[11]", "result": 136.6, "unit": "U/L"},
      {"measurement": "Activity", "setting": "[12]", "result": 135.5, "unit": "U/L"},
      {"measurement": "Activity", "setting": "[13]", "result": 15.24, "unit": "g/dL"},
      {"measurement": "Activity", "setting": "[14]", "result": 109.8, "unit": "U/L"},
      {"measurement": "Activity", "setting": "[15]", "result": 114, "unit": "%"},
      {"measurement": "Activity", "setting": "[16]", "result": 251.86, "unit": "mg/dL"},
      {"measurement": "Activity", "setting": "[17]", "result": 133.3, "unit": "U/L"},
      {"measurement": "Activity", "setting": "[18]", "result": 15.34, "unit": "g/dL"},
      {"measurement": "Activity", "setting": "[19]", "result": 40.12, "unit": "U/L"},
      {"measurement": "Activity", "setting": "[20]", "result": 110.2, "unit": "U/L"},
      {"measurement": "Activity", "setting": "[21]", "result": "Non-toxic"},
      {"measurement": "Activity", "setting": "[22]", "result": 28.04, "unit": "g"},
      {"measurement": "Activity", "setting": "[23]", "result": 32.62, "unit": "g"},
      {"measurement": "Activity", "setting": "[24]", "result": "Non-toxic"},
      {"measurement": "Activity", "setting": "[25]", "result": 125.66, "unit": "mg/dL"},
      {"measurement": "IC50", "setting": "[26]", "result": 2340, "unit": "nM"}
    ]}
  ]
}
